Our source for the IC50 values is ChEMBL document CHEMBL1137345, “Endoperoxide derivatives from marine organisms: 1,2-dioxanes of the plakortin family as novel antimalarial agents” (J Med Chem, 2006).

Molecules are shown by their SMILES.

For assay [1], the system named is Plasmodium falciparum. In words: Antimalarial activity against chloroquine-sensitive Plasmodium falciparum D10 by pLDH assay. The class given is functional, organism-based. Put shortly: (§1)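 P. falciparum clones D10 (CQ-sensitive, moderately mefloquine-resistant) and W2 (CQ-resistant, mefloquine-susceptible) kept in human A+ RBCs in RPMI 1640 with 10% A+ plasma, HEPES and glutamine under 1% O2/5% CO2/94% N2. Asynchronous cultures (1-1.5% parasitemia, 1% hematocrit) exposed to serial dilutions (DMSO <1% final) for 72 h at 37 °C. Parasite LDH read at OD650. IC50 reported as mean ± SD of four experiments in triplicate.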

For assay [2], the system named is Plasmodium falciparum. In words: Antimalarial activity against chloroquine-resistant Plasmodium falciparum W2 by pLDH assay. In kind it is functional, organism-based. An outline of the steps: as §1

The term IC50 denotes the concentration needed to halve the response being measured. The low end stands for greater potency in that assay, the high end for weaker potency in that assay. For the molecule `CC[C@H](C[C@@]1(C)C[C@@H](CC)[C@@H](CC(=O)OC)OO1)[C@H]1O[C@@H]1CC`, the IC50 amounted to 1050 nM in assay [1] and 500 nM in assay [2].

Consider `CC/C=C/[C@H](CC)C[C@@]1(C)C[C@@H](CC)[C@@H](CCOC(C)=O)OO1`, for which the values for the half-inhibitory concentration (IC50) in assay [1] and in assay [2] were 840 nM and 460 nM, respectively.

Take `CC[C@H](C[C@@]1(C)C[C@@H](CC)[C@@H](CC(=O)OC)OO1)C(=O)OC`: the 50% inhibitory concentration (IC50) in assay [1] stood at 850 nM; in assay [2], 780 nM.

On to `CC[C@H](C[C@@]1(C)C[C@@H](CC)[C@@H](CC(=O)OC)OO1)[C@@H]1O[C@H]1CC`, for which the half-inhibitory concentration (IC50) in assay [1] stood at 1200 nM; in assay [2], 700 nM.

Turning to `CC/C=C/[C@H](CC)C[C@@]1(C)C[C@@H](CC)[C@@H](CCOC)OO1`, the IC50 in assay [1] turned out to be 740 nM; in assay [2] it was 410 nM.

Take `CC[C@H](C[C@@]1(C)C[C@@H](CC)[C@@H](CC(=O)OC)OO1)C(=O)O`: the figures for the IC50 in assay [1] and in assay [2] were 1200 nM and 1230 nM, respectively.

Turning to `CC/C=C/[C@H](CC)C[C@@]1(C)C[C@@H](CC)[C@@H](CCO)OO1`, the IC50 in assay [1] amounted to 830 nM; in assay [2], 480 nM.

`C[C@@H]1CC[C@H]2[C@@H](C)C(=O)O[C@@H]3O[C@@]4(C)CC[C@@H]1[C@]32OO4` [ARTEMISININ]: the IC50 in assay [1] worked out at 13 nM; in assay [2] it was 9 nM.

Take `CC/C=C/[C@H](CC)C[C@@]1(C)C[C@@H](CC)[C@@H](CC(=O)OC)OO1` [PLAKORTIN]: the IC50 is 870 nM in assay [1] and 410 nM in assay [2].
